ChEMBL document CHEMBL1129247, “Dihydrobenzofuran analogues of hallucinogens. 3. Models of 4-substituted (2,5-dimethoxyphenyl)alkylamine derivatives with rigidified methoxy groups” (J Med Chem, 1996)

Key:
[1] = target: T1, 5-hydroxytryptamine receptor 2A (Homo sapiens, UniProt P28223); experiment: Antagonistic activity at cloned human 5-hydroxytryptamine 2A receptor using [3H]ketanserin as radioligand; assay type: functional
In short: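 Human 5-HT2A expressed in AV12 cell membranes. The 0.8 mL assay held 50 mM Tris HCl, 100 nM prazosin to block α1 sites, 0.4–0.5 nM [3H]ketanserin and varying competitor, final pH 7.6. Incubated 15 min at 37 °C, then filtered and washed. Mianserin 3 μM defined nonspecific binding. Read by liquid scintillation.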

[2] = target: 5-hydroxytryptamine receptor 2A (Rattus norvegicus, UniProt P14842); experiment: Binding affinity towards rat cortical 5-hydroxytryptamine 2A receptor using [3H]ketanserin as radioligand
[3] = target: T2, 5-hydroxytryptamine receptor 2C (Homo sapiens, UniProt P28335); experiment: Agonistic activity at cloned human 5-hydroxytryptamine 2C receptor using [125I]DOI as radioligand; assay type: functional
T2 sequence (P28335 whole entry): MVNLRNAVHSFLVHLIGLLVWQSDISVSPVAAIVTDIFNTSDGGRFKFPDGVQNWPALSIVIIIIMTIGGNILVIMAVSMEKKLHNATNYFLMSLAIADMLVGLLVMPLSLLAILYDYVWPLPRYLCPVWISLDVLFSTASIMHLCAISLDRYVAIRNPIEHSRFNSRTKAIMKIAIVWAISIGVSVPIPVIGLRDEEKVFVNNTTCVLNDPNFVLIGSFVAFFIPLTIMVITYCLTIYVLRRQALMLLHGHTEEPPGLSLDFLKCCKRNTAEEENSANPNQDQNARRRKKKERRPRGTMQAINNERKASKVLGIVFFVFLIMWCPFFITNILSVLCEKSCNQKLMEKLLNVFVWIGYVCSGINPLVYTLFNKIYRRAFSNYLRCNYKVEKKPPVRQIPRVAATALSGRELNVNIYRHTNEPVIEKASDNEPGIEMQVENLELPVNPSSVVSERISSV
In short: (§1)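 AV12 hamster fibroblast membranes stably expressing the human receptor. Final buffer: 10 μM pargyline, 9.75 mM MgCl2, 0.5 mM EDTA, 0.1% Na ascorbate, 50 mM Tris HCl pH 7.4. [125I]DOI was at about 0.07–0.15 nM, with about 40 μg (2A) or 30 μg (2C) protein, for 30 min at 37 °C. Nonspecific binding: 1 μM ketanserin (2A) or 10 μM mianserin (2C). Read by filtration and gamma counting.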

[4] = target: T3, 5-hydroxytryptamine receptor 2B (Homo sapiens, UniProt P41595); experiment: Antagonistic activity at cloned human 5-hydroxytryptamine 2B receptor using [3H]rauwolscine as radioligand; assay type: functional
In short: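 Human 5-HT2B membranes from stably transformed AV12 cells in Tris HCl pH 7.4. Competition against 2 nM [3H]rauwolscine (final), with 500 nM efaroxan to mask α2 sites, in 50 mM Tris HCl pH 7.4. Incubated 20 min at 37 °C, then filtered. Nonspecific binding with 10 μM 1-naphthylpiperazine.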

[5] = target: T4, 5-hydroxytryptamine receptor 1A (Rattus norvegicus, UniProt P19327); experiment: Binding affinity towards rat hippocampal 5-hydroxytryptamine 1A receptor using [3H]8-OH-DPAT as radioligand; assay type: tissue-based, Hippocampus
T4 sequence (P19327 whole entry): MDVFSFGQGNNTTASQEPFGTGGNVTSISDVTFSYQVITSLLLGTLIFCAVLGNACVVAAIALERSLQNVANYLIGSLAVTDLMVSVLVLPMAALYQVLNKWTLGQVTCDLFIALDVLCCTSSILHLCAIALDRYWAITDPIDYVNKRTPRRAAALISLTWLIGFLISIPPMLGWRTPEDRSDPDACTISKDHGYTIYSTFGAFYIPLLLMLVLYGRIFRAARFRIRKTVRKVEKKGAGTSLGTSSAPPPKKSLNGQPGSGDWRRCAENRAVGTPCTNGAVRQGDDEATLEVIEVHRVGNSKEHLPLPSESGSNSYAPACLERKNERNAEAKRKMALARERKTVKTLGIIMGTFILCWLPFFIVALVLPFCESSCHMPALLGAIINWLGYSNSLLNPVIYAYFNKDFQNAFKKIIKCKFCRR
In short: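 Hippocampus pooled from male Sprague–Dawley rats (175–199 g), homogenised in sucrose and frozen. Membranes washed and preincubated twice at 37 °C in Tris HCl pH 7.4 with EDTA, ascorbate and pargyline. Assay: 0.75 nM [3H]-8-OH-DPAT, 200–400 μg protein, 15 min at 37 °C, GF/C filtration. Nonspecific binding: 10 μM 5-HT. Run in triplicate; expressed as Ki.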

[6] = target: T3, 5-hydroxytryptamine receptor 2B; experiment: Agonistic activity at cloned human 5-hydroxytryptamine 2B receptor using [3H]-5-HT as radioligand; assay type: functional
In short: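 Membranes from AV12 hamster fibroblasts stably expressing human 5-HT2B, lysed hypotonically in 50 mM Tris HCl pH 7.4. Competition against about 2 nM [3H]-5-HT (free level measured) in 50 mM Tris, 3 mM CaCl2, 10 μM pargyline, 0.1% ascorbic acid, pH 7.4. Drug dilutions spanned 6 log units. About 100-150 μg protein per tube, 15 min at 37 °C, in triplicate. Nonspecific binding with 10 μM 5-HT or 1-NP. Filtration, then scintillation counting.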

[7] = target: T1, 5-hydroxytryptamine receptor 2A; experiment: Agonistic activity at cloned human 5-hydroxytryptamine 2A receptor using [125I]DOI as radioligand; assay type: functional; in short: as §1
Rattus norvegicus [8] = organism: Rattus norvegicus; experiment: Effective dose for behavioral activity or hallucinogenic potential in drug discrimination studies in LSD(d-lysergic acid N,N-diethylamide) trained rats; assay type: functional; design: unit not given here
In short: (§2)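 Male Sprague–Dawley rats (200–220 g) trained in a two-lever, FR50 food task to tell LSD tartrate (0.08 mg/kg ip) from saline. Test drugs were given ip in 0.9% saline 30 min before extinction sessions. The first lever reaching 50 presses was scored; no completion within 5 min counted as disruption.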

[9] = target: T2, 5-hydroxytryptamine receptor 2C; experiment: Antagonistic activity at cloned human 5-hydroxytryptamine 2C receptor using [3H]mesulergine as radioligand; assay type: functional
In short: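 AV12 membranes expressing human 5-HT2C. The 0.8 mL assay held 0.74–0.82 nM [3H]mesulergine, varying competitor and Tris HCl, final pH 7.6. Incubated 30 min at 37 °C, then filtered, washed and counted by liquid scintillation. Mianserin defined nonspecific binding.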

Rattus norvegicus [10] = organism: Rattus norvegicus; experiment: Effective dose in Drug Discrimination studies in LSD(d-lysergic acid N,N-diethylamide) trained rats. No. of animals tested 15; assay type: functional; in short: as §2

Sequence of 5-hydroxytryptamine receptor 2A (Rattus norvegicus, UniProt P14842) (P14842 whole entry): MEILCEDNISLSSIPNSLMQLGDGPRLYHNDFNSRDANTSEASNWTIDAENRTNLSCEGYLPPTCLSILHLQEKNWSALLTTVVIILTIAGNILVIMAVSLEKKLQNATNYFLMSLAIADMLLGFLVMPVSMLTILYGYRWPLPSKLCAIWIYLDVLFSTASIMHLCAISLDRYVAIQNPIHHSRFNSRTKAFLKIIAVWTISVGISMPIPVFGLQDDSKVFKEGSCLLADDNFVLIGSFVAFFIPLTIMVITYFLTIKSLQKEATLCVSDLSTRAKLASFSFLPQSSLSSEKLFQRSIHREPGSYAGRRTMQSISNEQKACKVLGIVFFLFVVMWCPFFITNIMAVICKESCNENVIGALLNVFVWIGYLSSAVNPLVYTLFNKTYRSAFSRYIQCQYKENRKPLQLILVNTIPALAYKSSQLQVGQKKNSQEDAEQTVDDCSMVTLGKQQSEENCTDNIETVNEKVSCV
T3 sequence (P41595 whole entry): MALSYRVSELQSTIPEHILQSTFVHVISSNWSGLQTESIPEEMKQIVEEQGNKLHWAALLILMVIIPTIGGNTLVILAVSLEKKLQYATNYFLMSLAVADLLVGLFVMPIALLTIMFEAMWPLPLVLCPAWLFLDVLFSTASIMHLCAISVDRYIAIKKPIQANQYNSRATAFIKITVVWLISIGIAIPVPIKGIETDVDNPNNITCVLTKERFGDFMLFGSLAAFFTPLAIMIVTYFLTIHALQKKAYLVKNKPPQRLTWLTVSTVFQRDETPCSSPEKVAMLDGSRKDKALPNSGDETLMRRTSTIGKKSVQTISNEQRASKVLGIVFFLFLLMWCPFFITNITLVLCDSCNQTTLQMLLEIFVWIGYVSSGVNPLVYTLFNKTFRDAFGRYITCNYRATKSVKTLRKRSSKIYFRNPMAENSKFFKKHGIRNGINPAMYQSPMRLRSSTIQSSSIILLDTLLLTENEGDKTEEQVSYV
T1 sequence (P28223 whole entry): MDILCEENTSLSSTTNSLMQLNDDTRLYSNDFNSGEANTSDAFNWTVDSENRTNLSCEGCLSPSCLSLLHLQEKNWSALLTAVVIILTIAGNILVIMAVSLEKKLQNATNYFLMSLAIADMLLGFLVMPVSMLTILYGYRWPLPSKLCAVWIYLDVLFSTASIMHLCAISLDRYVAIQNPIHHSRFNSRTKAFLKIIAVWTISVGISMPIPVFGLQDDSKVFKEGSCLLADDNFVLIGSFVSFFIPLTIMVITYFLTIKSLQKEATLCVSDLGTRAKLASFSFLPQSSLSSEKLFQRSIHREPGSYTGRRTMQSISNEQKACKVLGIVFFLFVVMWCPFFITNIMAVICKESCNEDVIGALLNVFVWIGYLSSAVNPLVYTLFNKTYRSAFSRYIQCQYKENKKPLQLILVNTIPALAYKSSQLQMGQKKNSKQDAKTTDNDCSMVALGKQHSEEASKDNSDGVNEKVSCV

Row | Compound | Ki [2] | Ki [5] | ED50 (Rattus norvegicus [8]) | also measured
1 | CC(N)Cc1c2c(c(Br)c3c1OCC3)OCC2 (stereo unspecified) | 18 nM | 4.3 nM | 61 | Ki [1]: 10.7 nM; Ki [3]: 0.3 nM; Ki [4]: 1.15 nM; Ki [6]: 1.6 nM; Ki [7]: 0.48 nM; Ki [9]: 2.28 nM
2 | COc1cc(Br)c2c(c1CC(C)N)CCO2 (stereo unspecified) |  |  | 570 | 
3 | CC(N)Cc1c2c(cc3c1OCC3)OCC2 (stereo unspecified) | 2010 nM | 29 nM | 64000 | 
4 | NCCc1c2c(c(Br)c3c1OCC3)OCC2 | 34 nM | 0.8 nM |  | 
5 | COc1cc(CC(C)N)c(OC)cc1Br (stereo unspecified) [BROLAMFETAMINE] |  | 6.1 nM |  | 
6 | Cc1c2c(c(CC(C)N)c3c1OCC3)OCC2 (stereo unspecified) |  |  | 780 | 
7 | CCN(CC)C(=O)[C@@H]1C=C2c3cccc4[nH]cc(c34)C[C@H]2N(C)C1 [LYSERGIDE] |  |  |  | ED50 (Rattus norvegicus [10]): 40 µmol/kg
8 | NCCc1c2c(cc3c1OCC3)OCC2 | 2300 nM | 5.2 nM | 1430 | 
